Results reported in ChEMBL document CHEMBL5357072, “Structural Modification of Noscapine via Photoredox/Nickel Dual Catalysis for the Discovery of S-Phase Arresting Agents” (ACS Med Chem Lett, 2024).

Assays:
JeKo-1 [1] = experiment: Antiproliferative activity against human JeKo-1 cells assessed as inhibition of cell growth incubated for 48 hrs by CCK8 assay; type: functional, cell-based; conditions: JeKo-1, 48 h
Method in brief: (§1)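 CCK-8 growth-inhibition assay in the malignant haematological lines MOLM-13, NB4 and Jeko-1 and in normal PBMC. Cells were treated across a range of doses and IC50 taken as the half-maximal growth-inhibitory concentration. Data are mean ± SD of triplicate samples, and experiments were repeated at least three times.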

MOLM-13 [2] = experiment: Induction of apoptosis in human MOLM-13 cells assessed as early apoptotic cells at 10 uM incubated for 48 hrs by Annexin V-FITC/PI staining based flow cytometric analysis (reference value: 4.10%); type: functional
MOLM-13 [3] = experiment: Antiproliferative activity against human MOLM-13 cells assessed as inhibition of cell growth incubated for 48 hrs by CCK8 assay; type: functional, cell-based; conditions: MOLM-13, 48 h; method in brief: as §1
MOLM-13 [4] = experiment: Antiproliferative activity against human MOLM-13 cells assessed as cell growth inhibition at 10 uM incubated for 48 hrs by CCK8 assay relative to control; type: functional; conditions: read-out: GI
Method in brief: (§2)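 Single-concentration screen of six cancer cell lines. Cells were exposed to 10 μM compound and growth was measured by CCK-8 assay. Results are reported as inhibition rate at 10 μM.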

MOLM-13 [5] = experiment: Cell cycle arrest in human MOLM-13 cells assessed as accumulation of S phase cells at 10 uM incubated for 24 hrs by RNase A/PI staining based flow cytometry analysis (reference value: 50.12%); type: functional
MOLM-13 [6] = experiment: Cell cycle arrest in human MOLM-13 cells assessed as accumulation of G2/M phase cells at 10 uM incubated for 24 hrs by RNase A/PI staining based flow cytometry analysis (reference value: 11.74%); type: functional
JeKo-1 [7] = experiment: Antiproliferative activity against human JeKo-1 cells assessed as cell growth inhibition at 10 uM incubated for 48 hrs by CCK8 assay relative to control; type: functional; conditions: read-out: GI; method in brief: as §2
MOLM-13 [8] = experiment: Induction of apoptosis in human MOLM-13 cells assessed as viable cells at 10 uM incubated for 48 hrs by Annexin V-FITC/PI staining based flow cytometric analysis (reference value: 92.24%); type: functional; conditions: read-out: Activity
U-251 = experiment: Antiproliferative activity against human U-251 cells assessed as cell growth inhibition at 10 uM incubated for 48 hrs by CCK8 assay relative to control; type: functional; conditions: read-out: GI; method in brief: as §2
MOLM-13 [9] = experiment: Induction of apoptosis in human MOLM-13 cells assessed as necrotic cells at 10 uM incubated for 48 hrs by Annexin V-FITC/PI staining based flow cytometric analysis (reference value: 0.48%); type: functional
A549 = experiment: Antiproliferative activity against human A549 cells assessed as cell growth inhibition at 10 uM incubated for 48 hrs by CCK8 assay relative to control; type: functional; conditions: read-out: GI; method in brief: as §2
MOLM-13 [10] = experiment: Induction of apoptosis in human MOLM-13 cells assessed as late apoptotic cells at 10 uM incubated for 48 hrs by Annexin V-FITC/PI staining based flow cytometric analysis (reference value: 3.17%); type: functional
NB-4 [11] = experiment: Antiproliferative activity against human NB4 cells assessed as cell growth inhibition at 10 uM incubated for 48 hrs by CCK8 assay relative to control; type: functional; conditions: read-out: GI; method in brief: as §2
HeLa = experiment: Antiproliferative activity against human HeLa cells assessed as cell growth inhibition at 10 uM incubated for 48 hrs by CCK8 assay relative to control; type: functional; conditions: read-out: GI; method in brief: as §2
MOLM-13 [12] = experiment: Cell cycle arrest in human MOLM-13 cells assessed as accumulation of G0/G1 phase cells at 10 uM incubated for 24 hrs by RNase A/PI staining based flow cytometry analysis (reference value: 38.14%); type: functional
NB-4 [13] = experiment: Antiproliferative activity against human NB4 cells assessed as inhibition of cell growth incubated for 48 hrs by CCK8 assay; type: functional, cell-based; conditions: NB-4, 48 h; method in brief: as §1

COc1ccc2c(c1OC)C(=O)O[C@@H]2[C@H]1c2c(c(Br)c3c(c2OC)OCO3)CCN1C gave an IC50 (JeKo-1 [1]) of 11.5 µM, an Activity (MOLM-13 [2]) of 10.63% and an IC50 (MOLM-13 [3]) of 15.3 µM. It also gave an inhibition of growth at 10 µM (MOLM-13 [4]) of 41.9%, an Activity (MOLM-13 [5]) of 30.6% and an Activity (MOLM-13 [6]) of 36.44%. The inhibition of growth at 10 µM (JeKo-1 [7]) was 48.9%, the viability at 10 µM (MOLM-13 [8]) was 78.1% and the inhibition of growth at 10 µM (U-251) was < 5%. It also gave an Activity (MOLM-13 [9]) of 0.69%, an inhibition of growth at 10 µM (A549) of 15.9% and an Activity (MOLM-13 [10]) of 10.56%. It also gave an inhibition of growth at 10 µM (NB-4 [11]) of 38.3%, an inhibition of growth at 10 µM (HeLa) of 28.1% and an Activity (MOLM-13 [12]) of 32.96%. The IC50 (NB-4 [13]) was 16.3 µM.

COc1ccc2c(c1OC)C(=O)O[C@@H]2[C@H]1c2c(c(C34C[C@H]5C[C@H](C3)C[C@@H](C4)C5)c3c(c2OC)OCO3)CCN1C(=O)OC(C)(C)C was tested, and the inhibition of growth at 10 µM (MOLM-13 [4]) was 17.6%, the inhibition of growth at 10 µM (JeKo-1 [7]) was < 5% and the inhibition of growth at 10 µM (U-251) was < 5%. The inhibition of growth at 10 µM (A549) was < 5%, the inhibition of growth at 10 µM (NB-4 [11]) was < 5% and the inhibition of growth at 10 µM (HeLa) was < 5%.

With CCCCc1c2c(c(OC)c3c1OCO3)[C@H]([C@H]1OC(=O)c3c1ccc(OC)c3OC)N(C(=O)OC(C)(C)C)CC2 the inhibition of growth at 10 µM (MOLM-13 [4]) was 48.6%, the inhibition of growth at 10 µM (JeKo-1 [7]) was 11.4% and the inhibition of growth at 10 µM (U-251) was < 5%. For the same compound, the inhibition of growth at 10 µM (A549) was < 5%, the inhibition of growth at 10 µM (NB-4 [11]) was 10% and the inhibition of growth at 10 µM (HeLa) was < 5%.

Compound COc1ccc2c(c1OC)C(=O)O[C@@H]2[C@H]1c2c(c(CC3CN(C(=O)OCc4ccccc4)C3)c3c(c2OC)OCO3)CCN1C has an IC50 (JeKo-1 [1]) of 5.11 µM, an IC50 (MOLM-13 [3]) of 4.37 µM and an IC50 (NB-4 [13]) of 10.7 µM.

COc1ccc2c(c1OC)C(=O)O[C@@H]2[C@H]1c2c(c(C3CCCCCC3)c3c(c2OC)OCO3)CCN1C(=O)OC(C)(C)C gave an inhibition of growth at 10 µM (MOLM-13 [4]) of 39.4%, an inhibition of growth at 10 µM (JeKo-1 [7]) of 10.3% and an inhibition of growth at 10 µM (U-251) of 20.5%. The inhibition of growth at 10 µM (A549) was < 5%, the inhibition of growth at 10 µM (NB-4 [11]) was < 5% and the inhibition of growth at 10 µM (HeLa) was < 5%.

COc1ccc2c(c1OC)C(=O)O[C@@H]2[C@H]1c2c(c(CC3CN(C)C3)c3c(c2OC)OCO3)CCN1C was tested, and the IC50 (JeKo-1 [1]) was > 20 µM, the IC50 (MOLM-13 [3]) was > 20 µM and the IC50 (NB-4 [13]) was > 20 µM.

COc1ccc2c(c1OC)C(=O)O[C@@H]2[C@H]1c2c(c(CC3CC3)c3c(c2OC)OCO3)CCN1C(=O)OC(C)(C)C was tested, and the inhibition of growth at 10 µM (MOLM-13 [4]) was 43.6%, the inhibition of growth at 10 µM (JeKo-1 [7]) was < 5% and the inhibition of growth at 10 µM (U-251) was < 5%. For the same compound, the inhibition of growth at 10 µM (A549) was < 5%, the inhibition of growth at 10 µM (NB-4 [11]) was 8.2% and the inhibition of growth at 10 µM (HeLa) was < 5%.

In the case of COc1ccc2c(c1OC)C(=O)O[C@@H]2[C@H]1c2c(c(CCCc3ccccc3)c3c(c2OC)OCO3)CCN1C(=O)OC(C)(C)C, the inhibition of growth at 10 µM (MOLM-13 [4]) is reported as 63.2%, the inhibition of growth at 10 µM (JeKo-1 [7]) is reported as 13.7% and the inhibition of growth at 10 µM (U-251) is reported as < 5%. For the same compound, the inhibition of growth at 10 µM (A549) was < 5%, the inhibition of growth at 10 µM (NB-4 [11]) was 25.1% and the inhibition of growth at 10 µM (HeLa) was < 5%.
